Experimental data as given in ChEMBL document CHEMBL4342502, “Synthesis and Antichlamydial Activity of Molecules Based on Dysregulators of Cylindrical Proteases” (J Med Chem, 2020).
Active and inactive are the calls of the source. The rule behind the calls is not given here.

Key:
[1] = Stability of compound in human liver microsomes at 1 ug/ml measured up to 60 mins in absence of NADPH by LC-MS/MS analysis; assay type: ADME, Microsome; settings: 1 h
How it was run: (§1)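 Human liver microsomes (1.0 mg/mL protein) in 100 mM phosphate pH 7.4 with 10 mM MgCl2 and 2 mM NADPH, preincubated 10 min at 37 °C. Reaction started with compound at 1 μg/mL. Sampled at 0, 5, 15, 20, 30, 45 and 60 min and quenched in methanol with internal standard. Controls: no NADPH (negative), testosterone (positive). Analysed by LC-MS/MS, triplicate.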

Candida albicans = test: Antifungal activity against Candida albicans ATCC 90028 assessed as fungal growth inhibition at 32 ug/ml measured after 16 hrs by broth microdilution method; assay type: functional, organism-based
Klebsiella pneumoniae = test: Antibacterial activity against Klebsiella pneumoniae ATCC 700603 assessed as bacterial growth inhibition at 32 ug/ml measured after 16 hrs by broth microdilution method; assay type: functional, organism-based
Cryptococcus neoformans = test: Antifungal activity against Cryptococcus neoformans var. grubii H99 ATCC […] as fungal growth inhibition at 32 ug/ml measured after 16 hrs by broth microdilution method; assay type: functional, organism-based; settings: var. grubii H99 ATCC 208821
Escherichia coli [2] = test: Antibacterial activity against Escherichia coli ATCC 25922 assessed as bacterial growth inhibition at 32 ug/ml measured after 16 hrs by broth microdilution method; assay type: functional, organism-based
Acinetobacter baumannii = test: Antibacterial activity against Acinetobacter baumannii ATCC 19606 assessed as bacterial growth inhibition at 32 ug/ml measured after 16 hrs by broth microdilution method; assay type: functional, organism-based; settings: ATCC 19606 = CIP 70.34 = JCM 6841
[3] = Half life in human liver microsomes at 1 ug/ml measured up to 60 mins by LC-MS/MS analysis; assay type: ADME, Microsome; how it was run: as §1
Staphylococcus aureus [4] = test: Antibacterial activity against Staphylococcus aureus JE2 assessed as bacterial death up to 256 ug/ml measured after 16 hrs by broth microdilution method; assay type: functional, organism-based
How it was run: (§2)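 Broth microdilution in Mueller Hinton broth, triplicate. Direct colony suspension at 1.5 x 10^8 CFU/mL diluted to ~10^5 CFU/mL. Serial dilutions made from DMSO stocks at 1 mg/mL; vancomycin positive control, blank medium negative control. Incubated 16 h at optimum temperature. MIC is the lowest concentration without visible growth at 600 nm; mean of triplicate determinations.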

[5] = Stability of the compound in simulated gastric fluid at 50 uM and pH 1.2 at 37 degree C measured up to 120 mins by HPLC-ESI/MS analysis; settings: simulated gi fluid, pH 1.2, 2 h
Escherichia coli [6] = test: Antibacterial activity against Escherichia coli K12 assessed as bacterial growth inhibition at 32 ug/ml measured after 16 hrs by broth microdilution method; assay type: functional, organism-based; settings: K-12; how it was run: as §2
[7] = Hepatic intrinsic clearance in human liver microsomes at 1 ug/ml measured per kg body weight up to 60 mins by LC-MS/MS analysis; assay type: ADME, Microsome; settings: 1 h
[8] = Drug metabolism in human liver microsomes assessed as amount of drug modified at 1 ug/ml […] in presence of NADPH by LC-MS/MS analysis; assay type: ADME, Microsome; settings: read-out: Drug metabolism
Staphylococcus aureus [9] = test: Antibacterial activity against Staphylococcus aureus JE2 assessed as bacterial growth inhibition at 32 ug/ml measured after 16 hrs by broth microdilution method; assay type: functional, organism-based; how it was run: as §2
[10] = Intrinsic clearance in human liver microsomes at 1 ug/ml measured per mg protein up to 60 mins by LC-MS/MS analysis; assay type: ADME, Microsome; how it was run: as §1
Escherichia coli [11] = test: Antibacterial activity against Escherichia coli K12 assessed as bacterial death up to 256 ug/ml measured after 16 hrs by broth microdilution method; assay type: functional, organism-based; settings: K-12; how it was run: as §2
Pseudomonas aeruginosa = test: Antibacterial activity against Pseudomonas aeruginosa ATCC 27853 assessed as bacterial growth inhibition at 32 ug/ml measured after 16 hrs by broth microdilution method; assay type: functional, organism-based
[12] = Stability of compound in mouse pre-heated plasma at 50 uM incubated up to 120 mins by HPLC-ESI/MS analysis; assay type: ADME, cell-free; settings: 2 h
How it was run: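 Compounds from 2.5 mM DMSO stocks incubated at 50 μM final in mouse plasma diluted to 80% with PBS, preheated, 37 °C, shaking. Sampled at 0, 15, 30, 60, 90 and 120 min and quenched with cold acetonitrile. Centrifuged; supernatant analysed by HPLC-ESI-MS. Peak area reported relative to time zero. Enalapril positive control; triplicate.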

Staphylococcus aureus [13] = test: Antibacterial activity against methicillin-resistant Staphylococcus aureus ATCC 43300 assessed as bacterial growth inhibition at 32 ug/ml measured after 16 hrs by broth microdilution method; assay type: functional, organism-based
Chlamydia trachomatis [14] = test: Anti-chlamydial activity against Chlamydia trachomatis Serovar LGV-L2 infected in Hep2 cells assessed as reduction in chlamydial infectivity by measuring decrease in inclusion forming units at 50 ug/ml treated at 8 hrs post-infection and 24 hrs later re-infecting fresh Hep2 cells monolayer with infected cells and measured at 24 hrs post re-infection by immunofluorescence staining based microscopy analysis; assay type: functional, organism-based
How it was run: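 HEp-2 cells in DMEM with 10% FBS, infected with C. trachomatis L2 at MOI 1. Compounds added 8 hpi in triplicate; DMSO stocks at 50 mg/mL. At 24 hpi lysates collected in sucrose storage medium, frozen at −80 °C, and used to infect fresh HEp-2 monolayers in 10-fold dilutions. After 24 h, stained with goat anti-MOMP and Alexa488 secondary. Inclusions counted in 15 fields at 20x; IFU = mean count per field corrected for dilution.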

HaCaT = test: Cytotoxicity against immortal human HaCaT cells assessed as reduction in cell viability at 50 ug/ml after 24 hrs by CCK-8 assay; assay type: cell-based
How it was run: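 HeLa 229 and HaCaT cells in DMEM with 10% FBS and 1% penicillin/streptomycin, 37 °C, 5% CO2, seeded at 5000 cells/well. Next day treated with 50 μg/mL in triplicate, with matching DMSO controls. After 24 h, CCK-8 added for 2 h; corrected absorbance read at 450 nm.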

Chlamydia trachomatis [15] = test: Anti-chlamydial activity against Chlamydia trachomatis Serovar LGV-L2 infected in Hep2 cells assessed as inhibition of chlamydial inclusion at 50 ug/ml treated at 8 hrs post infection and measured at 24 hrs post-infection by immunofluorescence assay; assay type: functional, organism-based
How it was run: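 HEp-2 cells infected with C. trachomatis serovar L2. Compounds at 50 μg/mL added 8 hpi; inclusion number and size assessed by immunofluorescence at 24 hpi against untreated cells. Cell morphology and viability checked by phase-contrast microscopy.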

[16] = (§3) Activation of recombinant human C-terminal 6xHis-tagged ClpP expressed in Escherichia coli assessed as induction of casein degradation at 0.1 to 1 uM using FITC-labelled casein as substrate pretreated with enzyme for 30 mins followed by substrate addition and measured every 3 mins for 3 hrs in absence of AAA+ chaperone by fluorescence based tecan-plate reader assay
How it was run: (§4)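 Recombinant C-terminal His6-tagged ClpP, expressed in a clpAPX-null E. coli strain and purified (mammalian ClpP without mitochondrial signal, codon-optimized). ClpP at 1 or 0.1 μM (E. coli), 1 μM (human, mouse) or 6 μM (chlamydial ClpP1 and ClpP2) preincubated with compound or DMSO, 30 min, 32 °C, in HEPES pH 7.6/KCl/MgCl2/DTT/glycerol buffer. 20 μM FITC-casein then added. Fluorescence (ex 490/em 525 nm) read every 3 min for 3 h. At least three runs on at least two protein preparations.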

[17] = target: ATP-dependent Clp protease proteolytic subunit (Escherichia coli (strain K12)) (UniProt P0A6G7); test: as §3, with “recombinant” for “recombinant human C-terminal 6xHis-tagged ClpP expressed in”, “coli ClpP” for “coli”; how it was run: as §4
[18] = as §3, with “mouse” for “human”; how it was run: as §4
[19] = Toxicity in Drosophila melanogaster assessed as survival rate at 0.25 to 1 mM; settings: 1000 µM
How it was run: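 Drosophila SMART assay using third-instar larvae (72 ± 4 h) from ST and HB crosses. Larvae exposed in hydrated instant mashed-potato medium at 0.25, 0.5 and 1.0 mM final. Vehicle control: water with 1% Tween-80 and 3% ethanol. Survival of treated groups compared statistically with the vehicle control.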

[20] = Mutagenicity in Drosophila melanogaster somatic cells assessed as frequency of clone formation in ST crosses at 0.25 to 1 mM by SMART assay; assay type: ADME; settings: 1000 µM
How it was run: (§5)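 Drosophila SMART wing-spot assay, ST and HB crosses. Third-instar larvae (72 ± 4 h) placed on hydrated instant mashed potato medium containing compound at 0.25, 0.5 or 1.0 mM final. Negative control: water with 1% Tween-80 and 3% ethanol. Statistics by Frei and Würgler two-sided U test, P≤0.05.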

[21] = Mutagenicity in Drosophila melanogaster somatic cells assessed as frequency of clone formation in HB crosses at 0.25 to 1 mM by SMART assay; assay type: ADME; settings: 1000 µM; how it was run: as §5

Chain of ATP-dependent Clp protease proteolytic subunit (Escherichia coli (strain K12)) (P0A6G7 whole entry): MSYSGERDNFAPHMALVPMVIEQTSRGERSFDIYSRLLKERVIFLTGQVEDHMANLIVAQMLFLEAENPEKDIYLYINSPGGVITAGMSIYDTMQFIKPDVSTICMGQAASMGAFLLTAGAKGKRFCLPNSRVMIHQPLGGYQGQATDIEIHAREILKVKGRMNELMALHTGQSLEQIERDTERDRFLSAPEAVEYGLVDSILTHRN

SMILES	inhibition (Candida albicans)	inhibition (Klebsiella pneumoniae)	inhibition (Cryptococcus neoformans)	inhibition (Escherichia coli [2])	inhibition (Acinetobacter baumannii)	Activity (Staphylococcus aureus [4])	inhibition (Escherichia coli [6])	inhibition (Staphylococcus aureus [9])	Activity (Escherichia coli [11])	inhibition (Pseudomonas aeruginosa)	inhibition (Staphylococcus aureus [13])	inhibition (Chlamydia trachomatis [14])	inhibition (Chlamydia trachomatis [15])	other results
CC(C)(C(=O)N1CCN(c2ccc(Cl)c(Cl)c2)CC1)S(=O)(=O)c1ccc(C(F)(F)F)cn1	inactive	inactive	inactive	inactive	inactive	inactive	inactive	inactive	inactive	inactive	inactive	Active	Active	Stability [1]: Stable; half-life at 1 ug/ml ([3]; liver microsomes): 6.25 min; Stability [5]: Stable; CLH [7]: 874 mL/min/kg; metabolised at 10 min, 1 ug/ml [8]: 90%; microsomal CLint at 1 ug/ml ([10]; liver microsomes, read-out: CLH): 112 µL/min/mg; Stability [12]: Stable; Activity (HaCaT): Non-Toxic
Cc1ccccc1N1CCN(C(=O)C(C)(C)S(=O)(=O)c2ccc(C(F)(F)F)cn2)CC1	inactive	inactive	inactive	inactive	inactive	inactive	inactive	inactive	inactive	inactive	inactive	Active	Active	
Cc1ccc(CN2CCN(C(=O)C(C)(C)S(=O)(=O)c3ccc(C(F)(F)F)cn3)CC2)cc1	inactive	inactive	inactive	inactive	inactive	inactive	inactive	inactive	inactive	inactive	inactive		Active	Activity (HaCaT): Non-Toxic
CC(C)(C(=O)NCCSc1ccccc1Cl)S(=O)(=O)c1ccccc1													inactive	Activity [16]: Not Active; Activity [17]: inactive; Activity [18]: Not Active
CC(C)(C(=O)NCCOc1ccccc1)S(=O)(=O)c1ccc(C(F)(F)F)cn1	inactive	inactive	inactive	inactive	inactive	inactive	inactive	inactive	inactive	inactive	inactive	Active	Active	Stability [1]: Stable; t1/2 ([3]; microsomes, 1 h): 3.73 min; CLH [7]: 1460 mL/min/kg; metabolised at 10 min, 1 ug/ml [8]: 90%; microsomal intrinsic clearance ([10]; microsomes, 1 h): 185.6 µL/min
CC(C)(C(=O)NCCSc1ccc(Cl)cc1)S(=O)(=O)c1ccccc1	inactive	inactive	inactive	inactive	inactive		inactive	inactive		inactive	inactive		inactive	Activity [16]: Not Active; Activity [17]: inactive; Activity [18]: Not Active
CC(C)(C(=O)NCCOc1ccccc1Cl)S(=O)(=O)c1ccccc1	inactive	inactive	inactive	inactive	inactive		inactive	inactive		inactive	inactive		inactive	Activity [19]: Non-Toxic
CC(C)(C(=O)N1CCN(Cc2cccc(Cl)c2)CC1)S(=O)(=O)c1ccc(C(F)(F)F)cn1	inactive	inactive	inactive	inactive	inactive		inactive	inactive		inactive	inactive	Active	Active	Activity [20]: Non-Toxic; Activity [19]: Non-Toxic; Activity [21]: Non-Toxic
